In the library only some 2.4% were active in any assay of this set; here they are far more common.
IMP-1 inhibitor: IMP-1 metallo-beta-lactamase inhibitors, primary screen, biochemical, epi-absorbance readout, Pseudomonas aeruginosa enzyme; purified IMP-1, nitrocefin hydrolysis, epi-absorbance fluorescence; inhibition, % at 5.6 µM; 0.45% of 290,000 active; AID 1556, 2009;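 active means inhibition above the mean plus 3 SD of all compounds in the same screening run, cut at about 4.5% in these data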;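 further: 0% = IMP-1 with DMSO and 100% = DMSO wells lacking enzyme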
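Test system: recombinant IMP-1 enzyme, purified / Medium: HEPES buffer pH 7.1 with ZnSO4 and Brij 35 / Doses: single dose, 5.6 µM / Times: 25 °C, 15 min preincubation, 25 min reaction / Detection: Epi-absorbance via hydrolysed-nitrocefin quenching of white-plate fluorescence, 480/530 nm, EDTA stop / Evaluation: percent inhibition from optical density relative to buffer-blank wells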
PfM18AAP inh: PfM18AAP inhibitors, malaria aminopeptidase, primary screen, biochemical, QFRET, recombinant enzyme; H-Glu-NHMec fluorogenic cleavage; inhibition, % at 7.35 µM; 1.2% of 290,000 active; AID 1822, 2009;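 active means inhibition above the campaign mean inhibition over all tested compounds plus 3 SD, cut at about 28% in these data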;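 further: 0% = plate median of test compound wells and 100% = 2 mM ZnCl2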
VIM-2 inh: VIM-2 metallo-beta-lactamase inhibitors, primary screen, biochemical, epi-absorbance readout, Pseudomonas aeruginosa enzyme | purified VIM-2, nitrocefin hydrolysis, epi-absorbance fluorescence | inhibition, % at 5.6 µM | 0.89% of 290,000 active;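 active means inhibition above the mean of all tested compounds plus 3 SD, cutoff set per screening run, cut at about 7.5% in these data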;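 further: red hydrolysis product quenches plate fluorescence so inhibitors raise well fluorescence; 0% = enzyme with DMSO and 100% = DMSO without enzyme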
HGIII-sPLA2 inh: human group III sPLA2 inhibitors, primary screen, biochemical, QFRET, BODIPY PC-A2 liposome substrate. 0.56% of 370,000 active. QFRET BODIPY PC-A2 liposome hydrolysis, fluorescence. AID 743126, 2013. inhibition, % at 12.2 µM;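 active means inhibition above mean plus 3 SD of compounds lying within the high and low control bounds, cut at about 19% in these data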;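 further: 0% = median of test compound wells and 100% = no enzyme DMSO wells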
Target sequence (Q9NZ20 whole entry, looked up): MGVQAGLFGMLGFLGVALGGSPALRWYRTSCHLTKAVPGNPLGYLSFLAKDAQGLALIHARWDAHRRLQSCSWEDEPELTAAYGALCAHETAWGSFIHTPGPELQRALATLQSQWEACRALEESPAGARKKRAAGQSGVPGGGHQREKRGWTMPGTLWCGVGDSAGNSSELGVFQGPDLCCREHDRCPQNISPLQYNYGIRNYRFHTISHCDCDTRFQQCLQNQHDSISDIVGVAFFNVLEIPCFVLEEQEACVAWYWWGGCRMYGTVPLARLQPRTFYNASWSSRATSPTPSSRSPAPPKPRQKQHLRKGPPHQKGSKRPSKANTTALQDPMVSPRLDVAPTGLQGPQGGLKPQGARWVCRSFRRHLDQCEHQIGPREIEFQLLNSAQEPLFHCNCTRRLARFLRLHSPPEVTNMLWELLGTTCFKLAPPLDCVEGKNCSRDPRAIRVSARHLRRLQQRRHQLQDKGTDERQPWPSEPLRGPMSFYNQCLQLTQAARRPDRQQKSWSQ
Active calls of the source: *; nt = no result shown; ! = not confirmed by another sample.

SMILES	IMP-1 inhibitor	PfM18AAP inh	VIM-2 inh	HGIII-sPLA2 inh
C[C@H](NC(=O)OCc1ccccc1)[P+](=O)O	nt	nt	nt	-1
CN1CCN(C(=O)COc2ccc(-c3nc4ccccc4s3)cc2)CC1	0	-4	7.8*	-5
Cc1cc(OCc2nn[nH]n2)c2c3c(c(=O)oc2c1)CCCC3	1	4	9.0*	-5
CCN(CC)C(=O)COc1cc(C)cc2oc(=O)c3c(c12)CCCC3	-3	-6	2	7
Cn1cc(P(=S)(c2ccccc2)c2ccccc2)c2ccccc21	nt	nt	nt	3
CCN1C(=O)NC(=O)/C(=C\c2cn(CC(=O)N3CCCCC3)c3ccccc23)C1=O	-2	19	11*	6
Cc1cc2c(C(F)(F)F)cc(=O)oc2c2c1NCCC2	-5	3	-4	2
NC(=S)N/N=C/c1coc2ccccc2c1=O	-4	29*	-4	13
Cn1c(O)c(/C=C/C=Nc2ccccc2)c(=O)n(C)c1=S	6.1*	-2	5	14
O=C(O)c1ccccc1-c1ccc(C=C2C(=O)N(c3ccccc3)C(=S)N(c3ccccc3)C2=O)o1	14*	8	1	-5
CS(=O)(=O)Nc1ccc(Cc2noc(-c3ccc4[nH]cc(CCN)c4c3)n2)cc1	0	-1	29*	nt
C[C@H]1COc2cccc(N3CCN(C)CC3)c2S(=O)(=O)N1	nt	nt	nt	13
O=C(NCCN1CCC2(CC1)C(=O)NCN2c1ccccc1)c1ccc(F)c(F)c1	nt	nt	nt	5
COc1ccc2c(c1)C1(C)CCN(C)CC(C1)C2O (stereo unspecified)	nt	nt	nt	8
CN1CCN(c2ccc(N)c(N3CCN(C)CC3)c2)CC1	-5	30*	2	8
CN1CCC(N(C)c2nc(-c3ccc([N+](=O)[O-])cc3)nc3ccccc23)CC1	-2	-10	9.9*	3
O=C1NC(=S)NC(=O)C1=Cc1ccc(Br)s1	7.1*	13	3	-2
COCCNC(=O)Cn1cc(C=C2C(=O)NC(=O)NC2=O)c2ccccc21	-1	31*	-1	6
O=C(O)c1ccccc1N=Nc1c(O)[nH]c(=O)[nH]c1=O	-4	7	-3	2
N/C(=N\N=C/c1ccc(-c2ccc(O)c(C(=O)O)c2)o1)N[N+](=O)[O-]	-3	31*	-2	-18
O=C1C2CC=CCC2C(=O)N1SC(Cl)(Cl)Cl (stereo unspecified)	nt	nt	nt	4
COC(=O)[C@@]1(O)c2c(oc3cccc(O)c3c2=O)C=C[C@H]1O	nt	nt	nt	2
CC(C)c1ccc(-n2c(O)c(/C=N/NC(=O)c3ccncc3)c(=O)[nH]c2=O)cc1	-3	-3	-4	-4
Nc1c(C(=O)NCCN2CCOCC2)c2nc3ccccc3nc2n1Cc1ccccc1	-2	28	-1	-21
CC(c1ccccc1)n1cc(C(=O)NC2CCCC2)nn1 (stereo unspecified)	nt	nt	nt	3
SMILES	IMP-1 inhibitor	PfM18AAP inh	VIM-2 inh	HGIII-sPLA2 inh
COc1cc(CC2(CCc3ccncc3)C(=O)NC(=O)NC2=O)cc(OC)c1OC	-3	-5	-1	7
Cc1ccccc1N1C(=O)NC(=O)/C(=C\c2cc(Br)c(N3CCOCC3)o2)C1=O	2	41*	0	-9
CCN1C(=O)C(=C2C=C(C)OC(C)=C2)C(=O)N(CC)C1=S	-1	3	-2	-4
Cc1cc(C=C2C(=O)N(C)C(=S)N(C)C2=O)c(C)n1C1CCCC1	2	2	-3	-2
COc1ccc(/C=N/N=C(/N)N[N+](=O)[O-])c(OC)c1	-2	-7	0	-3
CCC(=Nc1cc(OC)ccc1OC)c1c(O)[nH]c(=O)[nH]c1=O	-1	29*	2	7
N#Cc1ccc(NC(=S)N2Cc3cc(Br)ccc3-n3nncc3C2)cc1	nt	nt	nt	-7
O=c1[nH]c2ccccc2n1C1CCN(Cc2ccc(-c3[nH]c4cc5ncnc5cc4nc3-c3ccccc3)cc2)CC1	nt	nt	nt	-20
Cc1cc(/C=C2\C(=O)NC(=O)N(c3ccccc3F)C2=O)c(C)n1-c1cc(C(=O)O)cc(C(=O)O)c1	-2	30*	-1	3
O=C(NC1CN2CCC1CC2)c1cc(-c2ccc(Cl)cc2)nc2ccccc12 (stereo unspecified)	nt	nt	nt	-10
O=P(N1CC1)(N1CC1)N1CCc2ccccc21	nt	nt	nt	8
O=[N+]([O-])c1ccc(NCc2ccccc2)c2nonc12	30*	6	23*	-311
COc1cc2c(cc1OC)-c1c(OC)c(OC)c(OC)c3ccnc(c13)C2=O	-4	10	9.4*	nt
Cc1cc(OCC(=O)NCc2ccc(S(N)(=O)=O)cc2)c2c3c(c(=O)oc2c1)CCC3	-3	-13	9.4*	3
Cc1cc(N2CCNC[C@H]2C)ccc1N1CC[C@@H](O)C1	nt	nt	nt	10
C=CCn1c(O)c(/C(CC)=N/NC(=S)Nc2ccccc2)c(=O)[nH]c1=O	-2	-19	8.9*	3
COc1nc2ccccc2nc1N1CC1	nt	nt	nt	6
CC(N)Cc1c[nH]c2c1ccc1ccccc12 (stereo unspecified)	-3	30*	-3	1
Cc1cc2c(C(C)C)c(O)c(O)c(C=O)c2c(O)c1-c1c(C)cc2c(C(C)C)c(O)c(O)c(C=O)c2c1O	14*!	32*	10*	9
O=C1NC(c2cccnc2)Nc2sc3c(c21)CCCC3 (stereo unspecified)	1	31*	0	-11
CCC(=Nc1ccc(OC)cc1OC)c1c(O)[nH]c(=O)[nH]c1=O	0	-22	-2	0
CC(C)(C)Cc1nnc(NC(=O)COc2ccc(Cl)cc2Cl)o1	nt	nt	nt	6
O=c1[nH]c(O)c(N=Nc2cc(C(F)(F)F)ccc2Cl)c(=O)[nH]1	0	-20	11*	-5
CCOC(=O)c1c(N)n(CCN2CCCCC2)c2nc3ccccc3nc12	2	-2	7.8*	-7
O=C(NCCN1CCC2(CC1)C(=O)NCN2c1ccccc1)c1cccc(F)c1	nt	nt	nt	3
SMILES	IMP-1 inhibitor	PfM18AAP inh	VIM-2 inh	HGIII-sPLA2 inh
Cc1cc(C)c(N=Cc2c(O)[nH]c(=O)[nH]c2=O)c(C)c1	-3	-11	-3	3
CCN1C(=O)C(=Cc2cc(C)n(C3CC3)c2C)C(=O)N(CC)C1=S	12*	2	0	7
C=CCOC(=O)COc1cc(C)cc2oc(=O)c3c(c12)CCC3	-2	10	5	-4
CNC(=O)Oc1cccc(-c2cn3cc(OC(=O)NC)ccc3n2)c1	-1	31*	-2	-17
O=C(NC1(C(F)(F)F)Oc2ccc(Cl)cc2O1)N1CCC2(CC1)OCCO2 (stereo unspecified)	-4	98*	-2	2
CCc1ccc(-n2c(O)c(/C=N/NC(=O)c3ccncc3)c(=O)[nH]c2=O)cc1	13*	9	-3	4
S=P(Nn1cnnc1)(c1ccc(Br)cc1)c1ccc(Br)cc1	-2	29*	-1	-24

Bioassay records (PubChem)
